High-throughput results as filed in PubChem.
The list is not random: actives were taken first. Their share in the collection is about 5.1%.
NF-kB neuron act: raises NF-kB expression in human neuronal cells | NF-kB reporter expression; active compounds read high | fold change at 12.5 µM | 190,000 tested, 1.6% active; in the data active = fold change above about 3.3
STAT1 blocker: reduces IFN-gamma driven STAT1 reporter signal. inhibition, % at 5.5 µM. NIH 3T3 STAT1-luciferase reporter, luminescence. 200,000 tested, 0.35% active. AID 920;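 active = inhibition above a set limit, the mean inhibition across all tested compounds plus 3 SD, cut at about 34% in these data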
STAT1 activator: increases IFN-gamma driven STAT1 reporter signal; NIH 3T3 STAT1-luciferase reporter, luminescence; 100% = IFN-gamma alone, no compound; activation (% of control), % at 5.5 µM; 200,000 tested, 2.6% active; AID 932;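 active = activation above the screen-wide mean activation plus 3 SD, cut at about 130% in these data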
STAT3 inh: reduces IL-6 driven STAT3 reporter signal; 190,000 tested, 0.89% active; U3A cells, IL-6 STAT3-luciferase reporter, luminescence; host cell line lacks STAT1; inhibition, % at 5.5 µM;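 active = inhibition above the mean inhibition across all screened compounds plus 3 SD, cut at about 44% in these data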
STAT3 activator: activators of IL-6 induced STAT3 signaling | AID 871 | U3A cells, IL-6 STAT3-luciferase reporter, luminescence; 100% = signal with IL-6 EC80 alone | activation (% of control), % at 5.6 µM | 190,000 tested, 0.91% active;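 active = activation above the screen-wide mean of compound activation plus 3 SD, cut at about 130% in these data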
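Test system: STAT3-luciferase reporter U3A cells; Detection: reporter luminescence signal; Times: 1 h compound pre-exposure, 6 h IL-6 stimulation, 37 °C; Benchmarks: IL-6-only high control; Also added: IL-6 stimulus at 33 ng/mL final.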
APP 5'UTR act: activates APP 5'UTR luciferase reporter | SH-SY5Y APP 5'UTR luciferase reporter, luminescence; zero percent = DMSO vehicle wells | activation, % at 2 µM | 190,000 tested, 1% active;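 active = activation above a set limit, based on mean plus 3 SD of controls, cut at about 140% in these data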
Each line names hits and unclear results; the compound was inactive in the other large screens.

O=[N+]([O-])c1nn(-c2ccc3c(c2)OCCO3)n(O)c1=NCc1ccc(F)cc1	STAT1 activator 143.3
CC(C)CCNCC(=O)NC(c1ccccc1)c1ccccc1	none
C=CCn1c(=O)/c(=C/c2ccc(F)cc2)s/c1=C(\C#N)c1nnc2n1CCCCC2	none
CCOC(=O)c1c(C)[nH]c(C)c1C(=O)COC(=O)CNC(=O)C1CCCCC1	none
CC(=O)c1c(C)[nH]c(C(=O)OCC(=O)NCCc2ccc(F)cc2)c1C	none
C=C(C)C1CC=C(C)/C(=N/NC(=O)c2ccoc2C)C1 (stereo unspecified)	STAT1 activator 138
Cc1c(C(=O)Oc2ccc(F)cc2)sc2ncn(Cc3cccc(F)c3)c(=O)c12	none
CN(c1ccccc1)S(=O)(=O)c1ccc(NC(=O)c2ccco2)cc1	STAT1 activator 132.2
Cc1nc2sc(-c3ccccc3)cc2c(=O)n1-n1cccc1	STAT1 activator 145.0, APP 5'UTR act 142.3
Cc1csc(=Nc2ccccc2)n1C	none
Nc1nnc(SCc2nnc(-c3ccccc3)o2)s1	none
Cc1cc(N2CCOCC2)ccc1/C=C1\NC(=O)N(CC(=O)Nc2ccc(F)cc2)C1=O	STAT1 activator 131.0
COc1ccc2c(CC(=O)Nc3ncc(C)s3)coc2c1	STAT1 activator 140.9
Cc1cc(C(=O)COC(=O)c2ccc[nH]c2=O)c(C)n1-c1ccccc1	STAT1 blocker 36, STAT3 inh 49
CCCCNC(=O)COC(=O)c1ccc(N(C)C)cc1	none
CCOC(=O)c1ccc(-c2ccc(CO)o2)cc1	STAT1 activator 129
Cc1csc(NC(=O)/C=C/c2ccc(C)o2)n1	none
Cc1ccc(-c2nnn(CC(=O)N(c3ccccc3)C(C(=O)NCC3CCCO3)c3ccc(Cl)cc3)n2)cc1 (stereo unspecified)	none
O=C(CCCN1C(=O)c2cccc3cccc(c23)C1=O)NCc1cccs1	none
Cc1ccc(C2NC(=O)CCC2[N+](=O)[O-])cc1 (stereo unspecified)	none
C=CCSc1n[nH]c(-c2ccc(OCCCC)cc2)n1	none
COc1ccc2c(c1)CCc1c(C(=O)NCc3ccco3)noc1-2	STAT1 activator 129
NC(=O)c1ccc(NC(=O)c2ccc3c(c2)OCO3)cc1	STAT1 activator 139
COc1cccc2cc(C(=O)c3ccc([N+](=O)[O-])cc3)oc12	STAT1 activator 135
NC(=O)c1c(NC(=O)c2ccco2)sc2c1CCC2	STAT1 activator 150
Cc1ccc2nc(-c3ccccn3)oc2c1	NF-kB neuron act 4.5, APP 5'UTR act 176
COc1ccc2oc(=O)c(-c3nnc(N)s3)cc2c1	none
COC(=O)CC1C(=O)NCCN1C(=O)CSc1nc2ccccc2s1 (stereo unspecified)	none
Nc1cc(-c2ccc(Br)cc2)[nH]n1	none
Cn1cc(C(=O)Nc2ccc(Cl)cc2)c(C(F)(F)F)n1	none
COc1cc(OC)cc(C(=O)Nn2cc(C(=O)Nc3ccccc3F)c3ccccc3c2=O)c1	STAT3 activator 134
Cc1nn2cc(-c3ccc(-c4ccccc4)cc3)nc2s1	NF-kB neuron act 4.4
O=C(c1ccc2c(c1)OCCO2)N1CCCC(CNS(=O)(=O)c2cccs2)C1 (stereo unspecified)	none
CC(C)c1ccc(Nc2nc(CC(=O)O)cs2)cc1	NF-kB neuron act 7.2, APP 5'UTR act 242
COc1ccc(C(=O)NCCNc2ccccc2[N+](=O)[O-])cc1	STAT1 activator 148, APP 5'UTR act 163
O=C(Oc1ccc(/C=N/O)cc1)c1ccccc1Cl	STAT1 activator 142.1
Nc1nc(CSc2ccccc2)nc(N2CCCCC2)n1	STAT1 activator 142
CC(C)(C)n1ncc2c(=O)n(CC(=O)OCc3ccccc3)cnc21	none
CCc1cc2c(=O)n(-c3ccc(Br)cc3)cnc2s1	STAT1 activator 137
CCN(CC)S(=O)(=O)c1ccc(OC)c(NC(=O)c2cc(C)on2)c1	none
c1ccc(-c2csc3ncnc(NCC4COc5ccccc5O4)c23)cc1 (stereo unspecified)	STAT1 blocker 38.2, STAT3 inh 83.5
COc1ccccc1NC(=O)c1c(N=Cc2ccccc2O)cnn1C	none
CCOC(=O)c1sc(NC(C)=O)cc1C	none
O=C1c2ccccc2S(=O)(=O)N1CC1CC(c2ccc(Cl)cc2)=NO1 (stereo unspecified)	STAT1 activator 139.4
O=C(Nc1ccc(N2CCCCCC2)cc1)c1ccccc1Cl	NF-kB neuron act 4.7, STAT1 activator 147
O=c1c2cc(NC(=S)N3CCCCCC3)ccc2nc2n1CCCCC2	none
Cc1ccc(C(=O)c2cc3ccccc3o2)cc1[N+](=O)[O-]	STAT1 activator 139.1
CCCCCCCCCn1c2c(c(=N)c3c1CCC3)CCCC2	STAT1 blocker 52, STAT3 inh 76
COc1ccccc1-c1ccc(SCc2ccccc2F)nn1	STAT1 activator 129.3
N/C(=N\OC(=O)CC1CCCCC1)c1ccccn1	NF-kB neuron act 4.8
COc1ccc(NC(C)=O)cc1NC(=O)c1ccc2ccccc2c1	none
CCCC(=O)N1CCc2cc(-c3nc(N)sc3C)ccc21	STAT1 activator 137.1
NN/C(=C\[N+](=O)[O-])Nc1ccc(Cl)cc1	none
Cc1ccc(S(=O)(=O)N2CCOCC2)cc1N/N=C(\C#N)c1nc2ccccc2[nH]1	none
Cn1cccc1C(=O)C(=O)Nc1ccc(Cl)cc1	NF-kB neuron act 11, APP 5'UTR act 186
COc1ccc(-c2cc(OC)c3ccccc3n2)cc1	none
O=C(Nc1ccc(N2CCCC2)c(Cl)c1)c1ccco1	NF-kB neuron act 8.3, STAT1 activator 143, APP 5'UTR act 286
Cc1cc(C)[n+](C)n1CC(O)Cn1c2ccccc2c2ccccc21 (stereo unspecified)	none
COC(=O)C1=C(CN2CCCc3ccccc32)NC(=O)NC1c1ccc(F)cc1 (stereo unspecified)	STAT1 blocker 59.5, STAT3 inh 90.9
Cc1cc(C)nc(/N=C(\N)Nc2ccccc2-c2ccccc2)n1	none
CC(=O)Nc1sc2c(c1C(N)=O)CCCC2	none
COc1cc(CC(NC(C)=O)C(=O)NC2CCN(c3c(Cc4ccccc4)c(C)nc4ncnn34)CC2)cc(OC)c1 (stereo unspecified)	none
O=C(/C=C\Nc1ccccn1)c1ccc(Cl)cc1	STAT1 blocker 56, STAT3 inh 100, APP 5'UTR act 175
CNc1cc([N+](=O)[O-])ccc1N/C=C/C(=O)c1ccc2c(c1)OCO2	STAT1 activator 134.6, STAT3 activator 134.7
CCCC(=O)Nc1ccc(-c2nc3cc(C)ccc3o2)cc1	NF-kB neuron act 5.07, STAT1 activator 136.2, APP 5'UTR act 190.3
CC1CC(C)CN(C(=O)CSc2nc(Cc3cccs3)nc3ccccc23)C1 (stereo unspecified)	none (no result: APP 5'UTR act)
O=c1c(Cl)c(N2CCN(c3ccc(F)cc3)CC2)cnn1-c1nc2ccccc2s1	STAT1 activator 140.4
O=C(c1ccccc1)n1ccc(-c2cnc(-c3ccccc3)s2)n1	NF-kB neuron act 6, APP 5'UTR act 141
CN(c1cccc(NC(=O)c2ccc(C(C)(C)C)cc2)c1)S(C)(=O)=O	STAT1 activator 138
